# Screening results (PubChem BioAssay)
# Rows were chosen to be rich in hits. Some 1.8% of all compounds tested hit in one or more screens of this group.
# TCR CD3 inh: human TCR-CD3 binding inhibition; TAMRA-labeled TCR probe fluorescence, biochemical; inhibition, % at 9.4 µM; AID 651800; 360,000 compounds, 0.37% hits;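 further: recombinant mutant TCR 2C K166C tagged with TAMRA read by polarization; 0% = receptor in buffer alone and 100% = receptor with positive control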
# mABHD4 FP: inhibits mouse alpha/beta hydrolase domain 4; 370,000 compounds, 0.54% hits; purified mABHD4, FP-Rh probe fluorescence polarization; inhibition, % at 8.92 µM; AID 720543; Q8VD66;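 active means inhibition exceeding the mean over every tested compound plus 3 SD, cut at about 30% in these data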;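 further: 0% = plate median of compound wells and 100% = S159A mutant with DMSO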
# Target sequence (Q8VD66 whole entry, looked up, the tested form may be a part): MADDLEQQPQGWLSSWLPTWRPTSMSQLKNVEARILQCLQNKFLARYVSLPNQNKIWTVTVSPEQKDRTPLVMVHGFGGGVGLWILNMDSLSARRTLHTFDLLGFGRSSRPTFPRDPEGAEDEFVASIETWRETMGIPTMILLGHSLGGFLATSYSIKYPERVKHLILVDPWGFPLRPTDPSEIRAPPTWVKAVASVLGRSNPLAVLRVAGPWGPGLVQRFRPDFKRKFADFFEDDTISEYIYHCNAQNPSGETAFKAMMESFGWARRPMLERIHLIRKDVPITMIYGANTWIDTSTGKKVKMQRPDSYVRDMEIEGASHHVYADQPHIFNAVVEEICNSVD
#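 Doses – 8.92 µM, single dose · Material – wild-type mouse ABHD4 protein · Replication – single well per compound (singlicate) · Measure – percent inhibition of probe binding, normalized to plate controls · Schedule – 45 min compound pre-incubation plus 60 min probe step, 25 °C · Detection – fluorescence polarization with parallel and perpendicular emission, 525/598 nm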
# SIAE inh: blocks human sialic acid acetylesterase; Q9HAT2; SIAE FP-Rh probe binding, fluorescence polarization; inhibition, % at 9.66 µM; 370,000 compounds, 0.69% hits; AID 1053197;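 active means inhibition above a cutoff: mean of compounds within the control limits plus 3 SD of those, cut at about 17% in these data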;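 further: 0% = plate median of compound wells and 100% = probe without SIAE protein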
# HTRA1 inhibitor: blocks human HTRA1 serine peptidase | Q92743 | recombinant HTRA1, FP-rhodamine activity-based probe, fluorescence polarization | inhibition, % at 5.96 µM | 340,000 compounds, 0.5% hits | AID 504803; in the data active means inhibition above about 36%;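 further: 0% = enzyme with DMSO and 100% = wells lacking enzyme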
# Tn6 DDE FP: DD(E)-Tn6 binding inhibition, primary FP screen; inhibition, % at 8.3 µM; AID 720509; Fibrin DD(E) TRITC-Tn6 fluorescence polarization displacement; P02675; 370,000 compounds, 0.21% hits;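 active means inhibition above a per-campaign cutoff: mean of compounds within control limits plus 3 SD, cut at about 15% in these data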;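 further: 0% = median of all compound wells on the plate and 100% = blocking peptide control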
# Tn7 DDE FP: DD(E)-Tn7 binding inhibition, primary FP screen. P02675. FP displacement of FITC-Tn7 peptide from fibrin DD(E); 0% = median of compound wells per plate. inhibition, % at 8.3 µM. 370,000 compounds, 0.13% hits;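 active means inhibition above the mean of compounds falling within the control limits plus 3 SD of them, cut at about 14% in these data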;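 further: 0% = plate median of compound wells and 100% = 10 µM Aha-Tn7 peptide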
#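 system = human fibrin DD(E) protein | quantity = DD(E) 2 µM final | medium = Tris/NaCl/CaCl2 buffer, pH 7.8 | also added = labelled Tn7 tracer, 0.1 µM | compound dosing = single point at 8.3 µM | timing = compound with protein 10 min, then 3 h after probe, room temperature | signal = FP measurement | benchmarks = Aha-Tn7 high control | repeats = one replicate per compound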
# BSA TAMRA ctr: BSA probe counter-screen for TCR-CD3 inhibitors. shares compounds with TCR CD3 inh. TAMRA-labeled BSA probe fluorescence counterscreen. inhibition, % at 9.4 µM. 1,200 compounds, 10% hits; in the data active means inhibition above about 23%;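 further: 0% = buffer low control and 100% = reference high control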
# TCR-CD3 conf: TCR-CD3 interaction inhibition, confirmation. TAMRA-labeled TCR probe fluorescence binding assay. inhibition, % at 9.4 µM. AID 652036. 1,200 compounds, 48% hits. shares compounds with TCR CD3 inh
# DDE Tn7 confirm: confirmation of inhibitors of Tn7 binding to human fibrin DD(E) | shares compounds with Tn7 DDE FP | FP displacement of TRITC-Tn7 peptide from DD(E); 0% set at plate's compound-well median | inhibition, % at 8.3 µM | 460 compounds, 5% hits | AID 720628;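 active means inhibition above the campaign cutoff, the mean of compounds within control limits plus 3 SD, cut at about 14% in these data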;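 further: 100% = median FP of high control wells holding Aha-Tn7 inhibitor peptide; displacers lower polarization since freed probe rises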
# Tn7 DDE ctr: counter-screen hit for Tn7 peptide-fibrin DD(E) binding disruption; TRITC-Tn7 probe displacement, fluorescence polarization; shares compounds with Tn7 DDE FP; inhibition, % at 8.3 µM; 460 compounds, 3% hits;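 active means inhibition above the cutoff, the mean of compounds lying between the control bounds plus 3 SD of those compounds, cut at about 17% in these data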;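 further: 0% = median of compound sample wells and 100% = excess unlabeled Aha-Tn7 peptide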
# Tn6 DDE ctr: DD(E)-Tn6 binding inhibition, counter-screen; shares compounds with Tn6 DDE FP; Fibrin DD(E), TRITC-Tn6 fluorescence polarization displacement; 0% = median of compound wells, not DMSO; 680 compounds, 2% hits; inhibition, % at 8.3 µM;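 active means inhibition above the mean of test compounds lying between the control limits plus 3 SD of those, cut at about 14% in these data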;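 further: 0% = median of compound wells and 100% = wells with Aha-Tn7 blocking peptide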
# Tn6 DDE conf: confirmation of inhibitors of Tn6 binding to human fibrin DD(E); inhibition, % at 8.3 µM; shares compounds with Tn6 DDE FP; AID 720631; 680 compounds, 10% hits; FP displacement of TRITC-Tn6 peptide from DD(E); 0% = per-plate median of test wells;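 active means inhibition above the mean of compounds lying within the control limits plus 3 SD, cut at about 16% in these data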;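 further: 100% = high control wells holding a competing inhibitor peptide at 10 µM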
# mABHD4 conf: ABHD4 (mouse) inhibition, FP confirmation | shares compounds with mABHD4 FP | purified mABHD4, FP-Rh probe fluorescence polarization | inhibition, % at 8.92 µM | 1,800 compounds, 55% hits | AID 720658;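 active means mean inhibition across replicates above the hit cutoff set in the primary screen, cut at about 30% in these data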;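 further: 0% = wild-type ABHD4 with DMSO and 100% = catalytically dead S159A mutant with DMSO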
# SIAE inh conf: human SIAE inhibition, confirmation | shares compounds with SIAE inh | inhibition, % at 9.66 µM | SIAE FP-Rh activity-based probe, fluorescence polarization | AID 1117263 | 2,300 compounds, 13% hits;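 active means mean inhibition of the replicates above the hit cutoff set in the primary screen, cut at about 17% in these data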;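 further: 0% = SIAE with DMSO and probe and 100% = probe without SIAE; inhibitors lower polarization as more probe stays unbound to SIAE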
# Starred values were filed as active, the others as inactive; · = no result shown. Unless noted, no stated cut-off is given here; in the data, active means inhibition above about 19%; inactive means the rest.
SMILES,TCR CD3 inh,mABHD4 FP,SIAE inh,HTRA1 inhibitor,Tn6 DDE FP,Tn7 DDE FP,BSA TAMRA ctr,TCR-CD3 conf,mABHD4 conf,SIAE inh conf,others
COC(=O)[C@H](C(C)C)N(CCc1cn(CC2CCCCC2)nn1)S(=O)(=O)c1ccccc1Br,·,2,-2,·,-1,-1,·,·,·,·,
COc1ccc(CNC(=O)N(C)C[C@@H]2OCc3ccccc3-c3c(n(C)c4ccccc34)C(=O)N([C@@H](C)CO)C[C@@H]2C)cc1,-1,1,0,·,0,0,·,·,·,·,
C/C(=N\NC(=O)c1cc(O)ccc1O)c1cccc(NC(=O)c2cccc(Cl)c2)c1,43*,54*,33*,2,-10,-5,-13,15,36*,20*,
O=C(OC12CCCN(C1)/C(=C/c1cccc(Cl)c1)C2)c1ccco1 (stereo not drawn),·,-11,0,·,1,-3,·,·,·,·,
c1ccc(CNc2nc(NCC3CC3)nc3cc(-c4ccccc4)sc23)cc1,-7,11,10,·,-7,2,·,·,·,·,
COc1ccc(-n2c(SCC(=O)NCCCSC)nnc2-c2ccncc2)cc1,·,3,-2,·,1,-8,·,·,·,·,
Oc1c(N=Nc2nn[nH]n2)ccc2ccccc12,37*,26,25*,·,1,-3,146*,104*,·,44*,
Oc1ccc(Nc2nc(-c3ccc4ccccc4c3)cs2)cc1,-1,6,9,32,-7,-3,·,·,·,·,
CC(NC(=O)Nc1ccc(O)cc1)(C(F)(F)F)C(F)(F)F,54*,66*,26*,32,29*,-1,4,0,2,-3,Tn6 DDE ctr=-6;Tn6 DDE conf=-7
COC(=O)[C@]12C[C@H](CC(=O)N3CCN(C(=O)C4CC4)CC3)C(=O)N(Cc3ccc(Cl)cc3Cl)C1=C[C@H](C(C)C)O[C@@H]2C1CC1,·,-9,-3,·,5,-5,·,·,·,·,
Cc1ccc(C(=O)Nc2nc(-c3ccco3)c(-c3ccco3)s2)o1,31*,36*,41*,5,-16,1,-1,0,-13,-19,
Nc1c(C(=O)NCC2CCCO2)sc2nc3c(c(-c4ccco4)c12)CC/C3=C\c1ccco1 (stereo not drawn),39*,32*,23*,40*,-1,3,-4,24*,29,16,
COc1cc([N+](=O)[O-])cc(/C=N/NC(=O)c2ccc(NC(=O)c3ccc(C)cc3)cc2)c1O,27*,-6,18*,8,2,-2,-5,45*,·,12,
CN(C)C=Nc1nc2c(Br)ccc(Br)c2cc1C(=O)NCC(C)(C)C,·,-1,-1,·,-4,-1,·,·,·,·,
Cc1cc2c(cc1S(=O)(=O)N1CCN(c3cccc(C)c3C)CC1)OCCN2C,127*,129*,87*,-9,131*,-1,-1,2,78*,58*,Tn6 DDE ctr=8;Tn6 DDE conf=67*
Cc1c(C(=O)NNC(=O)c2ccccc2O)oc2ccccc12,23*,24,21*,28,1,2,-9,25*,·,10,
COc1ccc(CNS(=O)(=O)c2cc3c(cc2Br)CC(C)N3C(C)=O)cc1 (stereo not drawn),·,2,9,·,6,-1,·,·,·,·,
CC(=O)CC[C@H]1CC[C@]2(CCCN(C(=O)c3ccccc3)C2)O1,·,-7,-8,·,10,3,·,·,·,·,
O=C(CCCSc1ccccc1)Nc1nc(-c2ccco2)c(-c2ccco2)s1,23*,-1,28*,-19,4,-4,-11,-3,·,-10,
O=C(Cc1csc(N2CCOCC2)n1)N/N=C/c1ccc(O)c(O)c1O,41*,22,31*,17,-9,-2,-15,17,·,18*,
O=C(Nc1nc2ncccn2c1-c1ccccc1)c1ccc(F)cc1,·,-3,6,·,2,9,·,·,·,·,
Clc1ccccc1N=Nc1ccccn1,28*,41*,20*,27,14,10,8,13,5,4,
O=[N+]([O-])c1cc([N+](=O)[O-])c2nonc2c1Nc1ccc(O)cc1,43*,46*,21*,33,18*,-3,0,5,10,2,
c1coc(-c2nc(-c3ccco3)c(-c3ccco3)nc2-c2ccco2)c1,26*,54*,29*,74*,-8,-1,-7,8,43*,9,
Cc1cc(/C=N/NC(=O)c2ccncc2)c(C)n1-c1ccccc1,8,3,1,11,2,1,·,·,·,·,
SMILES,TCR CD3 inh,mABHD4 FP,SIAE inh,HTRA1 inhibitor,Tn6 DDE FP,Tn7 DDE FP,BSA TAMRA ctr,TCR-CD3 conf,mABHD4 conf,SIAE inh conf,others
Cc1cc(O)ccc1N/C=C1\CCCC1=O,34*,69*,46*,31,30*,-1,3,3,17,1,Tn6 DDE ctr=3;Tn6 DDE conf=-2
O=C(NCCCc1ccccc1)OC1CC2CC1[C@H]1CCCCN1C2 (stereo partly drawn),·,3,11,·,13,2,·,·,·,·,
CN(C)/C=C1\C=C2C(=O)c3ccccc3N2C1=O,39*,8,21*,30,0,30*,113*,74*,·,38*,DDE Tn7 confirm=53*;Tn7 DDE ctr=24*
C[C@H]1[C@@H](OC(=O)Nc2cccc(Cl)c2)CC[C@@]23CCCN2C(=O)CCC[C@@H]13,·,0,-2,·,7,8,·,·,·,·,
CCOCCCNC(=O)C1CCN(S(=O)(=O)c2cc3c(cc2Br)CCN3C(=O)CC)CC1,·,4,9,·,-1,-2,·,·,·,·,
O=C(CCc1ccccc1)N[C@H]1[C@@H](OC(=O)c2cccnc2)CCC[C@@]12C(=O)N(Cc1ccccc1)c1ccccc12,·,-12,-6,·,-1,5,·,·,·,·,
